Screening data: PubChem BioAssay, Broad Institute
AF4-AF9 inh = blocks AF4 peptide binding to human AF9. P42568. AlphaScreen, biotin-AF4 peptide binding to FLAG-AF9. inhibition, % at 10 µM. 350,000 tested, 0.47% active. AID 651704;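 active = every replicate reaching a set inhibition limit, whatever the replicate mean, cut at about 25% in these data; inconclusive = mean inhibition reaches that limit but some replicates miss it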;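 also: 0% = plate neutral control median and 100% = total signal loss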
Target sequence (P42568 whole entry, looked up): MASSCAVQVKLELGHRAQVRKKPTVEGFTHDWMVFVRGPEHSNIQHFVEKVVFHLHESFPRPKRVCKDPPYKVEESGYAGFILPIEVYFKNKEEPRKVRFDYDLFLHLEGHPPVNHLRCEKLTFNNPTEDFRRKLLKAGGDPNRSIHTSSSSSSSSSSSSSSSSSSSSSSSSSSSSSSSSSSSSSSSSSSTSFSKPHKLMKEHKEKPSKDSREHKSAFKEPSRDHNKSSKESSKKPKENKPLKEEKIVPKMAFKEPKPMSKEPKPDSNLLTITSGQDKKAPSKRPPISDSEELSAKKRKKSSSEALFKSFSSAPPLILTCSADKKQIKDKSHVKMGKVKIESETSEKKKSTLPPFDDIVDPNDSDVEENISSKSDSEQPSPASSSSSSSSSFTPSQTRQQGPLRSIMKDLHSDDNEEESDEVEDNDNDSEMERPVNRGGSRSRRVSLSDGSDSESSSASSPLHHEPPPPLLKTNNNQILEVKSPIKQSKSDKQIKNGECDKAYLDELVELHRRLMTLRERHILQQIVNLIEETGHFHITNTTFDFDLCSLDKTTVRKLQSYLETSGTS
Ecoli rRNA inh = selective bacterial rRNA inhibition in E. coli | E. coli WT GFP vs humanized-ribosome RFP mutants, fluorescence, 24 h; active compounds read low; DMSO median 0, no signal -100 | 350,000 tested, 1.6% active | GFP signal change (wild-type ribosome), % (concentration not given with the values);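 active = significant combined selectivity score with lowered wild-type GFP, culture density cut under 30%, mutant RFP and density less affected; inactive = any of these conditions unmet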
Cneo AK release = causes C. neoformans cell lysis; adenylate kinase release luminescence, 4 h; normalised: neutral wells 0, clomiphene wells 100; lysis activity, % at 15 µM; 360,000 tested, 0.2% active; AID 651654;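 active = mean lysis activity across replicates of at least 80%, whatever share of replicates individually reach that level; inactive = mean lysis activity below 80%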
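Test system: log-phase Cryptococcus neoformans yeast cells; Quantity: yeast cell density of 5 × 10^6 cells/mL; Buffer or medium: YPD; Doses: single compound concentration per well; Timing: 4 h at 37 °C static, read 1 h later; Measured by: AK luminescence; Read-out basis: lysis from increased AK signal; Control set: Clomiphene as positive control.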
DENV2 CPE rescue = protects cells from dengue virus 2 cytopathic effect; DENV2-infected cells, cytopathic effect rescue, plate reader; CPE inhibition, % at 9.99 µM; 350,000 tested, 1.7% active; AID 651640; in the data active = CPE inhibition above about 20%, passing the limit was not always enough; inconclusive = no clear call, values can overlap the other calls; tested in BHK-21 cells;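 also: 0% = median of neutral control wells and 100% = median of positive control wells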
PfHsp90 set2 = reduces growth (ATP signal) of yeast expressing P. falciparum Hsp90; S. cerevisiae expressing PfHsp90, BacTiter-Glo ATP, 48 h; yeast lacking PDR1 and PDR3 efflux regulators; inhibition, % at 9.4 µM; 310,000 tested, 0.32% active; AID 504621;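 active = every replicate shows inhibition above about 80%, whatever the replicate mean, limit read from the data; inconclusive = mean inhibition reaches the set limit but some replicate falls short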;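 also: 0% = DMSO neutral controls and 100% = 20 µM radicicol positive controls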
S100A4 inh HTS = blocks human S100A4 binding to myosin IIA peptide; P26447; S100A4/TAMRA-MyoIIA peptide fluorescence polarization; inhibition, % at 10.7 µM; 360,000 tested, 0.14% active; AID 652163;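 active = mean inhibition of at least 70% across replicates, with every replicate also reaching that level; inconclusive = mean inhibition reaches 70% but some replicates fall short; inactive = mean inhibition below 70%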
Target sequence (P26447 whole entry, looked up): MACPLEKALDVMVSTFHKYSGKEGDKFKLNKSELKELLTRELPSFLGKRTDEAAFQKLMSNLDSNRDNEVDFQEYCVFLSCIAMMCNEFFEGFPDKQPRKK
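Assay system: human S100A4 monomer with TAMRA-labelled myosin IIA peptide / Buffer or medium: Calcium-containing HEPES buffer, pH 7.2 / Reagent: TAMRA-labelled myosin IIA heavy-chain peptide probe, 5 nM / Compound: one dose per compound / Timing: polarization read 5 min after assay mix addition, stable 5–60 min / Benchmarks: neutral control DMSO, positive control TFP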
Starred values were filed as active, the others as inactive; ? = inconclusive; nt = not tested or not shown. Hits are enriched below; roughly 3.2% of the tested compounds scored in any of these assays.

SMILES	AF4-AF9 inh	Ecoli rRNA inh	Cneo AK release	DENV2 CPE rescue	PfHsp90 set2	S100A4 inh HTS
C[C@@H]1CCCCO[C@@H](CN(C)C(=O)c2ccccc2)[C@H](C)CN([C@H](C)CO)C(=O)c2cc(NC(=O)Nc3cccc4ccccc34)ccc2O1	-3.5	0.2	52.4	-1.4	nt	-21.1
O=C(N[C@@H]1CC[C@@H](CCn2cc(C3CCCCC3)nn2)O[C@@H]1CO)c1cccnc1	-0.3	-3.2	-2.3	2.5	nt	-1.2
CCOC(=O)c1c(CS(=O)(=O)c2ccccc2)n(C)c2cc(Br)c(O)cc12	-0.5	-18.8*	-0.1	5.2	12.2	-1.3
Cc1ccc2nc3n(c(=O)c2c1)-c1ccc(Cl)cc1C(=O)NC3CC(C)C (configuration not stated)	4.5	nt	nt	77.0*	nt	10.3
C[C@H](CO)N1C[C@H](C)[C@@H](CN(C)Cc2ccc(C(F)(F)F)cc2)Oc2ccc(NS(C)(=O)=O)cc2CC1=O	4.4	-21.0	-1.5	-3.9	nt	1.2
CC(C)CN(C[C@@H]1N[C@@H](CO)[C@@H]1c1ccccc1)C(=O)CN(C)C	-2.2	0.2	-8.9	40.1*	nt	3.0
COCC(=O)N(C)C[C@H]1Oc2cc(-c3ccncc3)ccc2S(=O)(=O)N([C@H](C)CO)C[C@@H]1C	-0.2	7.5	-0.5	2.4	nt	-10.8
O=S(=O)(c1ccccc1)N1C[C@H]2[C@@H](c3ccccc31)[C@@H](CO)N2Cc1ccccc1	-0.9	-49.1*	-1.5	27.3*	nt	-4.5
O=C(C[C@H]1CC[C@@H](NC(=O)c2cnccn2)[C@@H](CO)O1)NCc1ccccc1F	0.6	-1.3	0.1	0.6	nt	15.9
CCc1nnc(NC(=O)c2ccc(S(=O)(=O)N3CCCCC3)cc2)s1	-3.1	4.4	-5.8	0.9	12.0	-0.8
Nc1[nH]c(C(=O)c2ccc(Br)cc2)c(-c2c(F)cccc2F)c1C(=O)NCCc1c[nH]c2ccccc12	nt	nt	nt	39.3*	nt	-18.3
C[C@H](CO)N1C[C@H](C)[C@@H](CN(C)C(=O)c2ccccc2)Oc2ncc(Br)cc2C1=O	-0.7	-0.7	-3.6	-3.9	nt	10.3
C[C@@H]1CN([C@@H](C)CO)C(=O)c2cccc(NS(=O)(=O)c3ccc(Cl)cc3)c2O[C@@H]1CN(C)C(=O)Nc1ccc(C(F)(F)F)cc1	nt	-1.8	nt	nt	nt	nt
COc1ccc(-c2ccc3c(c2)[C@@H]2[C@@H](CCN2C(=O)C2CCC2)[C@H](CO)N3C)cc1	33.0*	-25.1	nt	?	nt	nt
CN(C[C@@H]1N[C@H](CO)[C@@H]1c1ccccc1)C(=O)c1ccccc1F	nt	2.5	nt	nt	nt	nt
Cc1csc(N=Nc2ccc(N(C)C)cc2)[n+]1[O-]	51.7*	5.0	nt	-0.7	nt	-11.9
O=C(O)c1ccc(Nc2nc(-c3ccc([N+](=O)[O-])cc3)nc3ccccc23)cc1	1.6	-21.0*	-0.7	-1.1	-32.2	-1.5
COc1ccc(-c2nc3c4ccccc4ccn3c2Cc2cccc(Cl)c2)cc1OC	0.9	-5.2	-0.2	75.8*	nt	-1.2
CNC(=O)C[C@H]1CC[C@H]2[C@H](COc3ccc(NC(=O)Nc4cc(C)cc(C)c4)cc3C(=O)N2C)O1	4.5	1.4	0.0	46.2*	nt	-2.4
CC(C)CC(COCc1ccc(Cl)cc1)N1CCN(C(=O)c2ccc(Cl)cc2Cl)CCC1=O (configuration not stated)	-0.5	-4.7	-1.8	100.2*	-5.6	-1.9
COc1cc(/C=C(\C#N)C(=O)NC2CCCCC2C)ccc1OS(=O)(=O)c1ccc(C)cc1 (configuration not stated)	nt	nt	5.9	nt	-19.7	nt
CCCC#Cc1ccc2c(c1)O[C@@H](CN(C)S(=O)(=O)c1cccc(F)c1)[C@H](C)CN([C@@H](C)CO)S2(=O)=O	-4.1	0.4	3.7	29.6*	nt	-6.4
O=[N+]([O-])c1ccc(C(O)CC(O)CSc2nc(-c3ccccc3)c(-c3ccccc3)o2)cc1 (configuration not stated)	-0.7	nt	10.0	9.3	nt	3.5
CSc1ccc(N=Nc2c(C)[nH]n(C)c2=O)cc1	16.1	-24.4*	nt	-3.7	-11.2	-4.5
CC(C)(C)C1CCC(OCC(O)CN2CCN(c3ccccn3)CC2)CC1 (configuration not stated)	-9.3	-35.4*	nt	3.9	-46.7	-2.1
SMILES	AF4-AF9 inh	Ecoli rRNA inh	Cneo AK release	DENV2 CPE rescue	PfHsp90 set2	S100A4 inh HTS
COc1ccc(C(=O)Nc2ccc(Nc3ccccc3)cc2)cc1[N+](=O)[O-]	2.3	-15.2*	-1.0	39.8*	18.0	2.1
CC(=O)N(C)C[C@H]1Oc2ncc(C#Cc3cccc(F)c3)cc2C(=O)N([C@@H](C)CO)C[C@@H]1C	3.3	3.2	-5.9	12.5	nt	2.3
CCC(=O)Nc1ccc2c(c1)C(=O)N(C)[C@@H]1CC[C@@H](CC(=O)NC3Cc4ccccc4C3)O[C@@H]1CO2	-5.3	-1.5	5.4	30.4*	nt	-1.5
C[C@H](NC(=O)C[C@@H]1C[C@H]2c3cc(NC(=O)C4CCC4)ccc3O[C@H]2[C@@H](CO)O1)c1ccccc1	-0.8	-3.4	-6.7	-1.3	nt	-9.0
C#CCOCCOCCOCCNc1nc(N2CCN(C(=O)C([C@@H](C)O)n3cc([C@@H](N)CCCCN)nn3)CC2)nc(N2CCN(C(=O)[C@H](CCCCN)n3cc([C@@H](N)CC(N)=O)nn3)CC2)n1 (some centres not stated)	45.0*	9.9	-0.9	nt	18.8	4.5
CC(C)CC#Cc1ccc2c(c1)O[C@H](CN(C)C(=O)c1ccccc1F)[C@H](C)CN([C@H](C)CO)S2(=O)=O	-0.3	-4.0	2.7	-15.7	nt	7.0
O=C(c1ccccc1)N1CC[C@@H]2[C@H]1c1cc(C#CC3CCCCC3)ccc1N[C@@H]2CO	3.1	-4.7	nt	52.2*	nt	-24.2
CNC[C@@H]1Oc2ncc(C#Cc3ccccc3F)cc2C(=O)N([C@@H](C)CO)C[C@@H]1C	nt	5.8	nt	nt	nt	nt
COc1ccc(NC(=S)Nc2ncccc2C)cc1OC	2.4	-11.4	nt	1.5	-3.5	-1.0
CCCN1[C@@H]2c3ccc(-c4ccc(F)cc4)c(=O)n3C[C@@H]2[C@@H](CO)[C@@H]1C(=O)N[C@@H](C)c1ccccc1	7.6	-21.2	2.0	2.0	nt	-1.0
Cc1ccc2c(CC(=O)OC(C)C(=O)Nc3ncc(Cl)cc3Cl)coc2c1 (configuration not stated)	-1.9	-19.9	0.3	78.7*	4.9	-2.1
CCCN(C)C1CN(Cc2cn(Cc3ccc(C)cc3)nn2)S(=O)(=O)C1 (configuration not stated)	0.3	8.5	nt	25.2*	nt	-0.7
COc1ccc2c3c(n(C)c2c1)[C@@H](CO)N(Cc1ccccc1F)CC31CCN(CC2CC2)CC1	32.8*	-3.3	nt	12.5	nt	2.3
CNC(=O)Nc1ccc(S(N)(=O)=O)cc1	-2.2	-2.6	2.1	1.6	4.9	2.6
CCCNC(=O)N1[C@H](C#N)[C@H](c2ccc(-c3cccc(OC)c3)cc2)[C@H]1CO	0.4	0.6	-3.8	58.4*	nt	-2.0
Cc1ccc(C(=O)OCC(=O)N2C(C)CCCC2C)cc1S(=O)(=O)N1CCOCC1 (configuration not stated)	0.7	1.7	nt	25.1*	nt	14.2
